Test results taken from ChEMBL document CHEMBL1149824, “Tasumatrols U-Z, taxane diterpene esters from Taxus sumatrana” (2008).
Converted amounts (≈) assume the structure as drawn. The source made the active and inactive calls. The calls are words filed in the database; no cut-off is given here.

Columns and labels:
Format in all cases: functional
Settings in all cases: for EC50: read-out: ED50 (the source's name)
WiDr = experiment: Cytotoxicity against human WiDr cells by MTT assay
How it was run: (§1)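 MTT assay on human tumor cell lines (Hep2/Hepa2 […], WiDr colon, HeLa cervical). ED50 is the concentration of test sample giving a 50% reduction in absorbance relative to untreated cells, in µg/mL. Camptothecin served as positive control.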

HeLa = experiment: Cytotoxicity against human HeLa cells by MTT assay; how it was run: as §1
HEp-2 = experiment: Cytotoxicity against human Hep2 cells by MTT assay; how it was run: as §1

SMILES	Activity (WiDr)	Activity (HeLa)	Activity (HEp-2)	EC50 (WiDr)	EC50 (HeLa)	EC50 (HEp-2)
CC(=O)OC[C@@]12C([C@H](OC(=O)c3ccccc3)[C@]34CCC(C)=C3[C@@]1(O)C(=O)OC4(C)C)[C@]1(OC(C)=O)CO[C@@H]1C[C@@H]2O (stereo partly specified)	inactive	inactive	inactive	–	–	–
CC[C@@]1(O)C(=O)OCc2c1cc1n(c2=O)Cc2cc3ccccc3nc2-1 [CAMPTOTHECIN]	–	–	–	0.07 µg/mL (≈ 0.201 µM)	0.19 µg/mL (≈ 0.545 µM)	0.02 µg/mL (≈ 0.0574 µM)
CC(=O)OC[C@@]12C([C@H](OC(=O)c3ccccc3)[C@]34C[C@H](O)C(C)=C3[C@@]1(O)C(=O)OC4(C)C)[C@]1(OC(C)=O)CO[C@@H]1C[C@@H]2O (stereo partly specified)	inactive	inactive	inactive	–	–	–
CC(=O)O[C@H]1C[C@H]2[C@@H](O)/C=C3\C[C@](C)(C(=O)[C@H](O)C(=C1C)C2(C)C)[C@@H](OC(C)=O)C[C@@H]3O	inactive	inactive	inactive	–	–	–
CC1=C2[C@@]3(O)C(=O)OC(C)(C)[C@]2(CC1)[C@@H](O)C1[C@](O)(CO)[C@@H](OC(=O)c2ccccc2)C[C@H](O)[C@]13C (stereo partly specified)	inactive	inactive	inactive	–	–	–
CC(=O)O[C@H]1C[C@H]2OC[C@@]2(OC(C)=O)C2[C@H](OC(=O)c3ccccc3)[C@]3(C(C)(C)O)C[C@H](O)C(C)=C3[C@@]3(O)C(=O)OC[C@]213 (stereo partly specified)	inactive	inactive	inactive	–	–	–
CC(=O)O[C@@]12CO[C@@H]1C[C@H](O)[C@@]13COC(=O)[C@]1(O)C1=C(C)CC[C@@]1(C(C)(C)O)[C@@H](OC(=O)c1ccccc1)C32 (stereo partly specified) [TASUMATROL Y]	–	–	–	> 5 µg/mL	> 5 µg/mL	3.5 µg/mL (≈ 6.45 µM)
